FID counter – compounds displacing fluorescent DNA intercalator, primary screen, artefact control for HCV NS3 helicase inhibitor project, biochemical, FID fluorescence; DNA fluorescent intercalator displacement; inhibition, % at 7.9 µM; 290,000 compounds, 0.17% hits; in the data active means inhibition above about 37%;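 further: 0% = vehicle and 100% = reference compound; higher means more ethidium bromide displaced from hairpin DNA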
T cruzi repl – inhibitors of intracellular T. cruzi growth, primary screen, luminescence, NIH3T3 host cells; AID 1885, 2009; T. cruzi beta-gal in NIH3T3, 90 h; inhibition, % (concentration not given with the values); 300,000 compounds, 1.4% hits;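 active means mean inhibition across valid replicates above about 55%, limit read from the data; inconclusive means mean below that limit but half or more replicates reach it; inactive means mean below it, under half of replicates reach it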;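 further: signal also drops with host cell toxicity which is not excluded here; 0% = plate median of DMSO wells and 100% = zero luminescence signal; higher percent means less beta-gal luminescence so fewer parasites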
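System: mouse NIH/3T3 fibroblasts infected with β-gal-expressing T. cruzi Tulahuen C4 / Input: NIH/3T3 cells, 5,000 per well / Buffer or medium: Low-serum DMEM with 2% FBS / Probe or stimulus: 5000 reporter trypomastigotes per well / Schedule: ≥90 h infection period, 3 h prior cell attachment / Measured by: GalScreen luminescence, 60 min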
MEKK3 PB1 HTS – modulators of MEKK3-MEK5 PB1 binding, primary screen, biochemical, wildtype MEKK3, multiplex bead flow cytometry, Alexa488-MEK5; bead-based flow cytometry, Alexa488-MEK5 binding to MEKK3; actives lie on both sides; 0 = blocked by unlabeled MEK5, 100 = vehicle; binding response (% of control), % at 10 µM; 290,000 compounds, 1.4% hits;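 active means binding response more than 3 SD above or below the average of its plate-row segment, actives on both sides; inconclusive means wells at one plate position flagged as instrument error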;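 further: Alexa488 bead fluorescence after subtracting the streptavidin-only scavenger bead signal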
Target sequence (Q99759 whole entry, looked up): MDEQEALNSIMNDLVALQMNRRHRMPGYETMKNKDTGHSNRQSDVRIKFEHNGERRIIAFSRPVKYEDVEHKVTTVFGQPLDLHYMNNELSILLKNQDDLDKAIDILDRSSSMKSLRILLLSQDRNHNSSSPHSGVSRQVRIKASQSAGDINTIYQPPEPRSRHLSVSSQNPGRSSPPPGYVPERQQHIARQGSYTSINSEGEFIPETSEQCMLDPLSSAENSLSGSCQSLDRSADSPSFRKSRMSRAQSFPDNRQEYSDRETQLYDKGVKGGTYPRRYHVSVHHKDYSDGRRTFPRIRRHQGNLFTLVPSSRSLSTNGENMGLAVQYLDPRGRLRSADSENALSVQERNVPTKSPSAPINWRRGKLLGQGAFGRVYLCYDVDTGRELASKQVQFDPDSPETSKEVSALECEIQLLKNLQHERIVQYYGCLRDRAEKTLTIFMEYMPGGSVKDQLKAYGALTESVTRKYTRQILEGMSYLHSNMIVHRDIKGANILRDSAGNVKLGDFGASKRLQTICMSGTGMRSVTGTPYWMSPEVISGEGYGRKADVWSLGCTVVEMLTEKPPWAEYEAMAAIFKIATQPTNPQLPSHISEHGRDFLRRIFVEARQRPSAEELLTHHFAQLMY
MEKK2 mut-MEK5 – MEK5 binding signal on mutant MEKK2 PB1, primary screen, biochemical, multiplex bead flow cytometry, Alexa488-MEK5 | Alexa488-MEK5 binding to MEKK2 mutant | percent response, % at 10 µM | 290,000 compounds, 0.35% hits; in the data active means percent response above about 24%, passing the limit was not always enough
HCV NS3 hel inh – inhibitors of HCV NS3 helicase, primary screen, biochemical, Cy5 molecular beacon fluorescence. Hepatitis C virus NS3 helicase. NS3 helicase DNA unwinding. inhibition, % at 10.9 µM. 290,000 compounds, 0.56% hits;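 active means inhibition above the mean of all tested compounds plus 3 SD, set per campaign, cut at about 35% in these data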;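 further: 0% = DMSO wells and 100% = thioflavine S control wells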
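Compound dosing – single dose, 10.9 µM nominal final, DMSO 0.8% final · System – NS3 helicase fragment of HCV · Buffer or medium – MOPS pH 6.5, MgCl2, DTT, Tween20, BSA · Signal – Cy5 beacon fluorescence read at start and 1 h · Also added – annealed dual-labelled DNA beacon duplex, ATP-started · Schedule – 1 h at 25 °C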
MEKK2 WT-MEK5 – modulators of MEK5 binding to wildtype MEKK2, primary screen, biochemical, multiplex bead flow cytometry, Alexa488-MEK5. Mitogen-activated protein kinase kinase kinase 2 (Homo sapiens), Q9Y2U5. Alexa488-MEK5 binding to MEKK2 WT; actives lie on both sides. binding response (% of control), % at 10 µM. 290,000 compounds, 1.1% hits. AID 1531, 2009; in the data active means binding response below about 67% or above about 130%; inconclusive means no clear call, values can overlap the other calls; inactive means in between
MEKK2wt confirm – modulators of MEK5 binding to wildtype MEKK2, confirmation, biochemical, single concentration, multiplex bead flow cytometry | shares compounds with MEKK3 PB1 HTS | 5,900 compounds, 2.4% hits | Alexa488-MEK5 binding to MEKK2 WT; actives lie on both sides | binding response (% of control), % at 10 µM; in the data active means binding response below about 16% or above about 210%; inactive means in between
MEKK2mut-MEK5 – mutant MEKK2 PB1-MEK5 binding signal retest – biochemical, single concentration, multiplex bead flow cytometry, confirmation; AID 1893, 2009; 5,900 compounds, 2% hits; Alexa488-MEK5 binding to MEKK2 mutant; shares compounds with MEKK3 PB1 HTS; percent response, % at 10 µM; in the data active means percent response mostly above about 71%, no sharp cut-off; inactive means mostly below about 38%;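 further: higher means compound restores mutant binding toward wildtype level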
MEKK3-MEK5 inh – MEKK3 wild-type PB1 binding to MEK5, inhibitors, confirmation, biochemical, bead multiplex flow cytometry, single concentration, wildtype. shares compounds with MEKK3 PB1 HTS. Alexa488-MEK5 binding to MEKK3; hits give low values. binding response (% of control), % at 10 µM. 5,900 compounds, 1.8% hits;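 active means binding response below 72% of control, or above a set upper limit, though filed actives all read lower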;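 further: 100% = DMSO only wells and 0% = binding blocked by excess unlabeled MEK5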
Starred values were filed as active, the others as inactive; ? = inconclusive; . = not tested or not shown; [ ] = dose if it differs, or a comment. This is a sample that favours compounds with a hit; in the whole collection about 4.1% have one here.

SMILES | FID counter | T cruzi repl | MEKK3 PB1 HTS | MEKK2 mut-MEK5 | HCV NS3 hel inh | MEKK2 WT-MEK5 | MEKK2wt confirm | MEKK2mut-MEK5 | MEKK3-MEK5 inh
Cc1c(C(=O)Nc2ccc(-c3nnc4n3CCCCC4)cc2)oc2ccc(Br)cc12 | -15.9 | 60.8* | 96.0 | 4.0 | -29.6 | 1.0*[inhibitor] | 133.0 | 13.0 | 98.0
Cc1ccc(N(Cc2cc3ccc(C)cc3[nH]c2=O)C(=O)c2ccco2)c(C)c1 | -19.4 | 0.2 | 132.0* | 22.0 | 7.8 | 117.0 | 102.0 | 5.0 | 107.0
COc1cccc(CNC(=O)Cn2c(=O)c3cccn3c3ccccc32)c1 | -29.0 | 9.3 | 104.0 | 2.0 | 5.4 | 100.0 | . | . | .
O=[N+]([O-])c1ccc(C[n+]2cccc3ccccc32)cc1 | 3.5 | 9.4 | 104.0 | 98.0* | -24.8 | 84.0 | 94.0 | -30.0 | 96.0
Cn1c(OCc2cccnc2)nc2c1c(=O)n(Cc1ccccc1)c(=O)n2C | -24.1 | 1.5 | 93.0 | -6.0 | -5.1 | 99.0 | . | . | .
Fc1ccccc1NC(=S)N1CCN(Cc2ccc3c(c2)OCO3)CC1 | -4.7 | -8.5 | 136.0* | 5.0 | -5.0 | 116.0 | 96.0 | -3.0 | 94.0
O=C(N/N=C/c1ccncc1)c1sc2ccccc2c1Cl | -28.0 | 3.3 | 99.0 | 2.0 | -7.4 | 100.0 | . | . | .
CC(OC(=O)Cc1c(F)cccc1Cl)C(=O)NC1(C#N)CCCCC1 (stereo unspecified) | . | -5.5 | . | . | . | . | . | . | .
COc1ccc(C[C@H]2CN3C(=NC[C@@H]3Cc3ccc(O)cc3)N2C[C@H](C)NC(=O)c2ccc(C)c(Br)c2)cc1 | . | 20.1 | 117.0 | 80.0* | . | 157.0* | 4.0*[inhibitor] | -47.0 | 2.0*
Cn1c(/C=C/c2ccccc2)nc2ccccc2c1=O | -10.7 | -15.8 | 103.0 | 0.0 | 18.2 | 105.0 | . | . | .
COc1ccccc1NS(=O)(=O)c1cc(NC(C)=O)ccc1N1CCCCC1 | -15.2 | 11.5 | 104.0 | -3.0 | -19.6 | 96.0 | . | . | .
CCN(CC)CCOC(=O)c1ccc(NC(=O)CCCN2C(=O)S/C(=C/c3ccc(OC)cc3)C2=S)cc1 | 9.1 | ? | 106.0 | 44.0* | -60.7 | 192.0* | 111.0 | 2.0 | 87.0
CCOc1ccc(CN2CCN(Cc3cnn(CC)c3C)CC2CCO)cc1 (stereo unspecified) | 2.6 | 25.7 | 48.0*[inhibitor] | -13.0 | 2.3 | 53.0 | 98.0 | -3.0 | 99.0
COc1ccc(C[C@H]2CN3C(=NC[C@@H]3C(C)C)N2C[C@H](C)NC(=O)c2ccc(C)c(Br)c2)cc1 | 11.1 | 30.5 | 107.0 | 37.0 | -56.1 | 153.0* | 141.0 | 19.0 | 108.0
COc1ccc(-c2noc(CCC(=O)Nc3ccc4c(c3)OCCO4)n2)cc1 | -10.7 | 7.7 | 115.0 | 17.0 | -2.7 | 118.0 | . | . | .
O=C(NCC1CCCO1)c1ccc2c(=O)n(CC3CCCO3)c(=S)[nH]c2c1 (stereo unspecified) | -15.6 | -8.1 | 2.0*[inhibitor] | -18.0 | 4.4 | 3.0*[inhibitor] | 97.0 | -4.0 | 101.0
COc1ccc(CN2CCN(Cc3ccc(C(F)(F)F)cc3)CC2)c(OC)c1 | 23.7 | 49.3 | 106.0 | 13.0 | -36.7 | 118.0 | . | . | .
